Shown are actives, neighbours in structure and some others; about 12% of the full set was active somewhere.
Diaphorase act: counter-screen for diaphorase-based assays: diaphorase activators and chemical reducers; hit rate 0.005% among 190,000; activation factor at 20 µM; Diaphorase/resazurin coupled assay, resorufin fluorescence, 16 min; stronger effect = higher value; 1 = vehicle wells, 0 = NADH-free wells;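 active = diaphorase activity raised at least twofold by the compound at 20 µM; inactive = activation factor below 2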
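Assay system: Purified diaphorase enzyme from Clostridium kluyveri | Amount: Enzyme 0.07 U/mL final | Dosing: Compound 20 µM once, DMSO 1% | Timing: 16 min reaction at room temperature | Detection: Fluorescence, excitation 544 nm and emission 590 nm | Evaluation: Higher resorufin formation from activation or reduction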
Diaphorase inh: inhibits diaphorase or chemically oxidizes, flagging diaphorase assay artifacts | diaphorase resazurin-to-resorufin fluorescence, NADH, 16 min; bacterial (C. kluyveri) enzyme, not human | inhibition, % at 20 µM | hit rate 0.69% among 190,000 | AID 1217;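 active = primary screen inhibition at 20 µM above a set limit, cut at about 50% in these data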;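 also: plate controls were DMSO with full reaction for no effect and wells lacking NADH for full effect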
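Test system: diaphorase enzyme from Clostridium kluyveri; amount: diaphorase at 0.14 U/mL in enzyme working solution; detection: fluorescence of resorufin formed from resazurin, Ex 544/Em 590 nm; times: reaction incubation of 16 min at room temperature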
WT yeast gro inh: growth inhibition of WT yeast, mitochondrial fusion screen | mitochondrial fusion phenotypic screen, WT strain | inhibition, % at 10 µM | hit rate 2.1% among 190,000 | AID 1362; in the data active = inhibition above about 58%; tested in S. cerevisiae
Cl transport mod: KCC2 (human) Cl- transport modulation; Q9H2X9; hit rate 2.2% among 190,000; B-score of Tl+ flux slope (higher = more flux/activation; lower = inhibition) at 10 µM; KCC2 cells, thallium flux FluoZin-2 fluorescence;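 active = thallium flux slope and its plate-corrected score both differing from the plate sample mean at a set confidence after two filtering rounds, in either direction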;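 also: slope of fluorescence scaled to starting intensity during 10 to 20 s after thallium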
ROMK primary: modulators of human ROMK potassium channel | Tet-inducible ROMK, thallium flux fluorescence; actives lie on both sides | B-score at 10 µM | hit rate 2% among 130,000 | AID 1918;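 active = signal ratio slope over the read window, or its plate-corrected B-score, at least 3 SD from the plate mean, either direction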;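 also: B-score of the F/F0 ratio slope over 7 to 12 s after thallium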
Lmaj promast: Leishmania major promastigote growth inhibition; inhibition, % at 10 µM; Leishmania major promastigotes, resazurin fluorescence viability; hit rate 9% among 200,000; in the data active = inhibition above about 50%;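 also: promastigotes grown with compound for 44 hours at 28 °C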
KCC2 sec1: KCC2 (human) modulation, secondary assay; shares compounds with Cl transport mod; HEK293-KCC2, thallium flux, FluoZin2 fluorescence; stronger effect = higher value; normalised thallium flux (F/F0 slope) at 10 µM; hit rate 15% among 3,700; AID 1713;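 active = thallium flux slope above the same plate's solvent-only control mean plus 3 SD; inconclusive = the two replicate wells disagree; inactive = no significant difference from solvent-only control wells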
KCC2 bumet counter: thallium flux persisting under bumetanide in KCC2 cells, counter-screen secondary assay. HEK293-KCC2 + bumetanide/ouabain, thallium flux FluoZin2; stronger effect = higher value. normalized thallium flux at 10 µM. AID 1714. shares compounds with Cl transport mod. hit rate 49% among 3,700;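 active = thallium entry rate above the same plate's blocked-transporter control wells by more than 3 SD; inconclusive = the two repeat wells disagree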;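 also: raw slope of fluorescence over initial fluorescence between 10 and 20 s after thallium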
KCC2 sec2: confirmation of human KCC2 transport modulators | shares compounds with Cl transport mod | HEK293-KCC2, thallium flux FluoZin2 fluorescence; actives lie on both sides; F/F0 rise rate, 10–20 s post-thallium | normalized thallium flux at 10 µM | hit rate 23% among 3,700 | AID 1715;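 active = thallium flux slope more than 3 SD above or below the plate's solvent-only control mean, mostly below; inconclusive = the two repeat wells disagreed; inactive = no significant shift from solvent-only controls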;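 also: raw slope with 0.1% DMSO as baseline and bumetanide as block control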
HEK counter1: parental HEK flux effect, counter-screen; thallium flux rate (normalised fluorescence) at 10 µM; hit rate 46% among 3,700; shares compounds with Cl transport mod; HEK293 parental cells, thallium flux FluoZin2, ouabain; baseline-ratio fluorescence slope, 10–20 s after thallium;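 active = thallium flux rate significantly above the same plate's solvent-only control wells, beyond their mean plus 3 SD; inconclusive = the two replicate wells gave conflicting results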
KCC2 ouabain: modulates human KCC2 on retest with ouabain; shares compounds with Cl transport mod; HEK293-KCC2, thallium flux FluoZin2 fluorescence; bidirectional: low = inhibitor, high = activator; raw Tl+ flux slope (below DMSO = inhibition, above = activation) at 10 µM; hit rate 48% among 3,700; AID 1717;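 active = thallium flux slope beyond 3 SD from same-plate DMSO control mean in most replicates, usually higher, sometimes lower; inconclusive = repeat tests gave conflicting results; inactive = no significant difference from controls in most replicates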;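 also: slope of initial-normalized fluorescence between seconds 10 and 20 after thallium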
HEK counter2: counter-screen for KCC2 modulators: effect in parental HEK293 cells | shares compounds with Cl transport mod | thallium flux FluoZin-2 fluorescence slope | thallium flux slope at 10 µM | hit rate 33% among 3,700 | AID 1718;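 active = thallium flux slope above the same plate's solvent-control mean plus 3 SD in both duplicate wells; inconclusive = duplicate wells that disagreed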;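 also: run without ouabain in cells lacking the KCC2 cotransporter; slope of fluorescence scaled to its starting value between 10 and 20 s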
Active calls of the source: *; i = inactive; ? = inconclusive; nt = no result given.

SMILES	Diaphorase act	Diaphorase inh	WT yeast gro inh	Cl transport mod	ROMK primary	Lmaj promast	KCC2 sec1	KCC2 bumet counter	KCC2 sec2	HEK counter1	KCC2 ouabain	HEK counter2
COc1ccc(OC)c(NC(=S)N(CCc2c(C)[nH]c3ccccc23)Cc2cccs2)c1	0.8	20	10	-0.21	0.74	26	nt	nt	nt	nt	nt	nt
C/C(Cl)=C\Cn1c(O)c(N=NC(N)=S)c2ccccc21	0.7	26	-31	42*	1.3	4	?	0.06*	0.062*	0.047*	0.058*	0.045*
CCCC1C2C(=O)N(c3cccc(C)c3)C(=O)C2ON1c1ccccc1 (centres undefined)	nt	nt	nt	-0.0014	nt	nt	nt	nt	nt	nt	nt	nt
CN(C)S(=O)(=O)c1ccc(Cl)c(C(=O)Nc2nc3ccccc3[nH]2)c1	1	0	-4	nt	0.57	-2	0.0066	0.005	0.022*	0.0077	0.013*	0.01
COc1ccc(CC(=O)NC(=S)NNC(=O)COc2c(C)cccc2C)cc1	0.8	22	15	7.3*	0.13	-4	0.013*	0.038*	0.034	0.015*	?	0.012*
COc1ccc(C(=O)NC(=S)NCc2ccccc2)cc1	0.8	22	6	-3*	1.2	-7	0.0071	0.0077*	0.029	0.0085	0.019	0.011
COc1ccc(-c2oc(NC(=O)c3ccc(C)cc3)c(C#N)c2-c2ccc(OC)cc2)cc1	0.8	22	10	nt	-0.3	24	nt	nt	nt	nt	nt	nt
CN1c2cccc3cccc(c23)N(C)C1c1cccs1	0.5	48	5	0.0087	nt	-6	nt	nt	nt	nt	nt	nt
COc1c2c(nc3occc13)C(CC=C(C)C)(OC)C(O)CC2 (centres undefined)	0.9	12	1	0.25	nt	-3	nt	nt	nt	nt	nt	nt
O=C1CCCc2c1[nH]c1ccc(CN3CCCCC3)cc21	0.9	9	4	-5.1*	nt	59*	0.0052	0.0048	0.029	0.0077	0.018	0.01
CCNC(=S)N1CCc2ccccc2C1	0.9	7	-14	-0.31	-0.59	0	nt	nt	nt	nt	nt	nt
CCN(CC(=O)Nc1cc(C)c(Cl)cc1OC)CC(=O)NC1CCS(=O)(=O)C1 (centres undefined)	0.9	7	10	0.44	-0.5	-7	nt	nt	nt	nt	nt	nt
CCOc1ccc(NC(=O)CC2SC(=O)N(c3ccccc3)C2=O)cc1 (centres undefined)	1	4	-3	-0.028	nt	-7	nt	nt	nt	nt	nt	nt
CCCc1cc(=O)[nH]c(SCC(=O)c2ccc3c(c2)NC(=O)CO3)n1	nt	nt	nt	11*	nt	nt	0.016	0.0041	0.029	0.0074	0.017	0.0095
O=C(NC1CCCC1)C(c1ccncc1)N(Cc1ccco1)C(=O)c1ccc(-c2ccccc2)[nH]1 (centres undefined)	0.8	23	-23	-3.3*	0.25	94*	0.0071	?	0.024*	0.0074	?	0.011
O=C(Nc1ccc(Cl)c(Cl)c1)N(CCCN1CCOCC1)Cc1cccs1	0.9	10	19	-3*	nt	42	0.0098	0.0063	0.033	0.007	0.021	0.011
O=C(O)c1ccccc1Sc1c([N+](=O)[O-])cc(C(F)(F)F)cc1[N+](=O)[O-]	0.9	11	-45	-0.19	0.7	-8	nt	nt	nt	nt	nt	nt
O=C(Nc1ccc2ccccc2c1)NC1CCS(=O)(=O)C1 (centres undefined)	0.9	14	-3	-0.71	-0.31	-3	nt	nt	nt	nt	nt	nt
COc1ccc(S(=O)(=O)NCCOc2ccccc2)cc1-n1cnnn1	0.8	16	-19	-3.8*	0.33	-5	0.0078	?	0.025*	0.0072	0.017*	0.0097
O=c1oc(-c2ccc(F)cc2)nc2ccsc12	0.9	7	-7	nt	0.69	-3	0.0061	0.005	0.032	?	0.017*	0.01
CCc1ccc(NC(=O)C(C)OC(=O)CCC(=O)c2cccs2)cc1 (centres undefined)	0.8	16	7	-2.3	-1.2	46	nt	nt	nt	nt	nt	nt
COc1ccccc1-n1cc(C(=O)N2CCCC(CO)(Cc3ccccc3C)C2)cn1 (centres undefined)	0.9	10	12	nt	nt	19	nt	nt	nt	nt	nt	nt
CCOC(=O)CSc1nnc(Cc2ccccc2)n1-c1ccc(C)cc1	1	-1	-23	0.022	nt	-7	nt	nt	nt	nt	nt	nt
COc1ccc(OC)c(NC(=O)CNC(=O)c2ccc([N+](=O)[O-])cc2)c1	0.9	10	2	-0.16	0.86	-3	nt	nt	nt	nt	nt	nt
O=C(NC1CCCCC1)c1ccc(S(=O)(=O)NCc2ccco2)cc1	0.9	13	6	0.52	1.1	6	nt	nt	nt	nt	nt	nt
SMILES	Diaphorase act	Diaphorase inh	WT yeast gro inh	Cl transport mod	ROMK primary	Lmaj promast	KCC2 sec1	KCC2 bumet counter	KCC2 sec2	HEK counter1	KCC2 ouabain	HEK counter2
Cc1nn(-c2ccccc2)nc1C(=O)c1c(C)[nH]n(-c2ccccc2)c1=O	nt	nt	nt	11*	1.5	nt	0.015*	0.029*	0.038	?	0.034*	?
CCOc1ccc(NC(=O)C(Cc2ccccc2)NC(=O)C2CCCCC2)cc1 (centres undefined)	0.9	6	-21	0.08	0.86	-6	nt	nt	nt	nt	nt	nt
CC1CCCN(S(=O)(=O)c2ccc(NC(=O)CCN3C(=O)c4ccccc4C3=O)cc2)C1 (centres undefined)	0.7	33	-3	0.023	nt	-4	0.0097	?	0.033	0.0078	0.021	0.011
COc1ccc2nc(SCC(=O)Nc3ccc4c(c3)OCCO4)[nH]c2c1	0.9	15	-16	-2.5*	nt	-1	0.0072	0.0048	0.03	0.0073	0.02	0.011
COc1ccc(C(=O)NC(=S)N2CCCCC2)cc1[N+](=O)[O-]	0.9	12	4	6.8*	nt	45	0.012	0.021*	0.035	0.012*	0.026	?
CCn1ncc(/C=N/NS(=O)(=O)c2ccc(Cl)cc2)c1C	0.9	8	10	1.6	0.81	6	nt	nt	nt	nt	nt	nt
COC(=O)/C=C(\C)NC(=O)c1ccccc1Cl	0.9	10	-8	nt	nt	18	nt	nt	nt	nt	nt	nt
COc1ccccc1N(CCN1C(=O)c2cccc3cccc(c23)C1=O)C(=O)c1ccncc1	0.9	8	10	1.2	-0.25	2	nt	nt	nt	nt	nt	nt
CCOc1ccc(NC(=O)c2ccccc2OC)cc1	0.9	12	14	-4.7*	nt	-5	0.0077	0.0051	0.03	0.0084	0.019	0.012
NC(=S)Nn1c(-c2ccccc2)nc2ccccc2c1=O	0.9	7	0	-0.021	0.82	36	nt	nt	nt	nt	nt	nt
Cc1ccc(-c2nc3ncccc3o2)cc1NC(=S)NC(=O)c1ccco1	0.9	10	-7	2.9	0.43	1	nt	nt	nt	nt	nt	nt
O=C(NC(=S)Nc1ccccc1C(F)(F)F)c1ccccc1F	0.8	23	21	99*	nt	-1	0.0074	0.087*	0.052*	0.055*	0.067*	0.052*

Assay outcomes: PubChem, several laboratories
